Results: ChEMBL document CHEMBL1144551, “Enantioselective synthesis and antiviral activity of purine and pyrimidine cyclopentenyl C-nucleosides” (Bioorg Med Chem, 2007)
Active and inactive are the calls of the source. No cut-off for these calls is given here.

Assays:
[1] = test system: West Nile virus; assay: Antiviral activity against West Nile virus; type: functional, organism-based
[2] = test system: Cowpox virus; assay: Antiviral activity against Cowpox virus; type: functional, organism-based
[3] = Cytotoxicity against PBM cells; type: cell-based; settings: Homo sapiens, PBMC
[4] = test system: Hepatitis C virus; assay: Antiviral activity against hepatitis C virus; type: functional, organism-based; settings: Hepacivirus hominis
[5] = test system: Vero; assay: Cytotoxicity against Vero cells; type: cell-based; settings: Chlorocebus sabaeus
[6] = test system: Human alphaherpesvirus 2; assay: Antiviral activity against herpes simplex virus 2; type: functional, organism-based
[7] = test system: CCRF-CEM; assay: Cytotoxicity against CEM cells; type: cell-based; settings: Homo sapiens
[8] = test system: Human alphaherpesvirus 3; assay: Antiviral activity against varicella zoster virus; type: functional, organism-based
[9] = test system: SARS-CoV; assay: Antiviral activity against SARS coronavirus; type: functional, organism-based; settings: Severe acute respiratory syndrome-related coronavirus
[10] = test system: LLC-MK2; assay: Cytotoxicity against LLC-MK2 cells; type: cell-based, Macaca mulatta; settings: rhesus monkey
[11] = test system: Human immunodeficiency virus 1; assay: Antiviral activity against HIV1 LA1 in human PBM cells; type: functional, organism-based; settings: Human immunodeficiency virus 1, LA1, PBMC
Procedure, shortened: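 Human peripheral blood mononuclear (PBM) cells were infected with HIV-1 strain LAI, and antiviral activity was expressed as EC50.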

[12] = test system: Yellow fever virus; assay: Antiviral activity against yellow fever virus; type: functional, organism-based
[13] = test system: Vaccinia virus; assay: Antiviral activity against vaccinia virus; type: functional, organism-based; settings: Orthopoxvirus vaccinia
[14] = test system: Dengue virus; assay: Antiviral activity against dengue virus; type: functional, organism-based
[15] = test system: Human alphaherpesvirus 1; assay: Antiviral activity against HSV1; type: functional, organism-based
[16] = test system: Tacaribe virus; assay: Antiviral activity against tacaribe virus; type: functional, organism-based; settings: Mammarenavirus tacaribeense
[17] = test system: Punta Toro virus; assay: Antiviral activity against Punta Toro virus; type: functional, organism-based
[18] = test system: Venezuelan equine encephalitis virus; assay: Antiviral activity against Venezulean equine encephalitis virus; type: functional, organism-based

| Compound | EC50 [1] [µM] | EC50 [2] [µM] | IC50 [2] [µM] | IC50 [3] [µM] | Activity [4] | IC50 [5] [µM] | IC50 [1] [µM] | Activity [6] | IC50 [7] [µM] | Activity [8] | EC50 [9] [µM] | Activity [10] | EC50 [11] [µM] | EC90 [11] [µM] | Activity [12] | Activity [13] | Activity [14] | Activity [15] | Activity [16] | Activity [18] | also measured |
| --- | --- | --- | --- | --- | --- | --- | --- | --- | --- | --- | --- | --- | --- | --- | --- | --- | --- | --- | --- | --- | --- |
| Nc1ncnc2c1ncn2[C@@H]1C=C(CO)[C@@H](O)[C@H]1O [NEOPLANOCIN A] | > 51 | 8.4 | > 300 | – | – | – | – | – | – | – | – | – | – | – | – | – | – | – | – | – | – |
| Cc1cn([C@H]2C[C@H](N=[N+]=[N-])[C@@H](CO)O2)c(=O)[nH]c1=O [ZIDOVUDINE] | – | – | – | > 100 | – | – | – | – | – | – | – | – | – | – | – | – | – | – | – | – | – |
| O=c1[nH]cc([C@@H]2C=C(CO)[C@@H](O)[C@H]2O)c(=O)[nH]1 | > 100 | > 100 | > 100 | > 100 | inactive | > 100 | > 100 | inactive | > 100 | inactive | 49 | Not Active | > 100 | > 100 | inactive | inactive | inactive | inactive | inactive | inactive | IC50 [9]: > 100 µM; EC50 [17]: 65 µM; IC50 [17]: > 100 µM |
| Nc1nc(O)c2[nH]cc([C@@H]3C=C(CO)[C@@H](O)[C@H]3O)c2n1 | > 100 | > 100 | > 100 | > 100 | inactive | > 100 | > 100 | inactive | > 100 | inactive | > 100 | Not Active | > 100 | > 100 | inactive | inactive | inactive | inactive | inactive | inactive | EC50 [17]: 2.5 µM; IC50 [17]: > 100 µM |
| Nc1nc(=O)c([C@@H]2C=C(CO)[C@@H](O)[C@H]2O)c[nH]1 | 11 | > 100 | > 100 | > 100 | inactive | > 100 | > 100 | inactive | > 100 | inactive | > 100 | Not Active | > 100 | > 100 | inactive | inactive | inactive | inactive | inactive | inactive | EC50 [17]: > 100 µM; IC50 [17]: > 100 µM |
| Nc1ncnc2c([C@@H]3C=C(CO)[C@@H](O)[C@H]3O)c[nH]c12 | > 100 | > 100 | > 100 | 15.6 | inactive | > 100 | > 100 | inactive | 10.6 | inactive | – | Not Active | 2 | 43.2 | inactive | inactive | inactive | inactive | inactive | inactive | – |
